Experimental data published in ChEMBL document CHEMBL1141585, “5,5,6-Fused tricycles bearing imidazole and pyrazole 6-methylidene penems as broad-spectrum inhibitors of beta-lactamases” (Bioorg Med Chem, 2008).
The source made the active and inactive calls. The rule behind the calls is not given here.

Assays:
[1] = Inhibition of TEM1 beta-lactamase
Procedure, shortened: (§1)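 Spectrophotometric β-lactamase inhibition assay (Bush method) with nitrocefin as substrate. Tazobactam standard included in each experiment. IC₅₀ derived by curve fitting.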

Escherichia coli [2] = experiment: Antimicrobial activity against Escherichia coli GC 2253 expressing IRT2 beta-lactamase after 18 to 24 hrs by broth microdilution method; assay type: functional; also: test concentration or dose not given here
Procedure, shortened: (§2)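 CLSI broth microdilution in Mueller–Hinton II broth. Serial dilutions of piperacillin alone or piperacillin plus inhibitor; inoculum 10⁵ CFU/ml. Piperacillin + tazobactam run as comparator. MIC read as endpoint.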

Pseudomonas aeruginosa = experiment: Antimicrobial activity against Pseudomonas aeruginosa GC 1764 expressing AmpC beta-lactamase after 18 to 24 hrs by broth microdilution method; assay type: functional; procedure, shortened: as §2; also: test concentration or dose not given here
Escherichia coli [3] = experiment: Antimicrobial activity against Escherichia coli GC 2804 expressing imp beta-lactamase after 18 to 24 hrs by broth microdilution method; assay type: functional; procedure, shortened: as §2; also: test concentration or dose not given here
Escherichia coli [4] = experiment: Antimicrobial activity against Escherichia coli GC 2883 expressing OXA10 and PSE2 beta-lactamase after 18 to 24 hrs by broth microdilution method; assay type: functional; procedure, shortened: as §2
Enterobacter cloacae [5] = experiment: Antimicrobial activity against Enterobacter cloacae GC 4142 expressing AmpC beta-lactamase after 18 to 24 hrs by broth microdilution method; assay type: functional; procedure, shortened: as §2; also: test concentration or dose not given here
Serratia marcescens [6] = experiment: Antimicrobial activity against Serratia marcescens GC 1781 expressing Sme1 and AmpC beta-lactamase after 18 to 24 hrs by broth microdilution method; assay type: functional; procedure, shortened: as §2; also: test concentration or dose not given here
Escherichia coli [7] = experiment: Antimicrobial activity against Escherichia coli GC 2203 after 18 to 24 hrs by broth microdilution method; assay type: functional; procedure, shortened: as §2
Enterobacter cloacae [8] = experiment: Antimicrobial activity against Enterobacter cloacae GC 1475 expressing P99 beta-lactamase after 18 to 24 hrs by broth microdilution method; assay type: functional; procedure, shortened: as §2; also: test concentration or dose not given here
Escherichia coli [9] = experiment: Antimicrobial activity against Escherichia coli GC 2847 expressing TEM1 beta-lactamase after 18 to 24 hrs by broth microdilution method; assay type: functional; procedure, shortened: as §2; also: test concentration or dose not given here
[10] = tested on: Stenotrophomonas maltophilia; experiment: Antimicrobial activity against Stenotrophomonas maltophilia GC 1721 expressing L1 beta-lactamase after 18 to 24 hrs by broth microdilution method; assay type: functional; procedure, shortened: as §2; also: test concentration or dose not given here
[11] = Inhibition of AmpC beta-lactamase; procedure, shortened: as §1
Escherichia coli [12] = experiment: Antimicrobial activity against Escherichia coli GC 2920 expressing IRT2 beta-lactamase after 18 to 24 hrs by broth microdilution method; assay type: functional; procedure, shortened: as §2
Staphylococcus aureus = experiment: Antimicrobial activity against Staphylococcus aureus GC 2216 after 18 to 24 hrs by broth microdilution method; assay type: functional; procedure, shortened: as §2; also: test concentration or dose not given here
Serratia marcescens [13] = experiment: Antimicrobial activity against Serratia marcescens GC 4132 expressing AmpC beta-lactamase after 18 to 24 hrs by broth microdilution method; assay type: functional; procedure, shortened: as §2; also: test concentration or dose not given here
Escherichia coli [14] = experiment: Antimicrobial activity against Escherichia coli GC 2894 expressing AmpC beta-lactamase after 18 to 24 hrs by broth microdilution method; assay type: functional; procedure, shortened: as §2
Escherichia coli [15] = experiment: Antimicrobial activity against Escherichia coli GC 2844 after 18 to 24 hrs by broth microdilution method; assay type: functional; procedure, shortened: as §2
Enterobacter cloacae [16] = experiment: Antimicrobial activity against Enterobacter cloacae GC 1477 expressing AmpC beta-lactamase after 18 to 24 hrs by broth microdilution method; assay type: functional; procedure, shortened: as §2; also: test concentration or dose not given here
Enterobacter cloacae [17] = experiment: Antimicrobial activity against Enterobacter cloacae GC 6991 expressing AmpC beta-lactamase after 18 to 24 hrs by broth microdilution method; assay type: functional; procedure, shortened: as §2; also: test concentration or dose not given here
Escherichia coli [18] = experiment: Antimicrobial activity against Escherichia coli GC 2905 expressing P99 beta-lactamase after 18 to 24 hrs by broth microdilution method; assay type: functional; procedure, shortened: as §2
Escherichia coli [19] = experiment: Antimicrobial activity against Escherichia coli GC 2906 expressing Imi1 beta-lactamase after 18 to 24 hrs by broth microdilution method; assay type: functional; procedure, shortened: as §2; also: test concentration or dose not given here
Escherichia coli [20] = experiment: Antimicrobial activity against Escherichia coli GC 2805 expressing CcrA beta-lactamase after 18 to 24 hrs by broth microdilution method; assay type: functional; procedure, shortened: as §2
[21] = Inhibition of Imi1 beta lactamase
Escherichia coli [22] = experiment: Antibacterial efficacy against Escherichia coli LSU 80-8 infected ip dosed CD1 mouse model; assay type: functional
Procedure, shortened: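 Female CD-1 mice, five per dose level, five dose levels per compound. Lethal intraperitoneal challenge (10–100 LD₅₀), then intravenous piperacillin alone or piperacillin plus inhibitor at a 4:1 (Pip:Inhibitor) ratio. Survival read at 7 days; ratios from three separate tests pooled; ED₅₀ by probit analysis.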

Compound | IC50 [1] [nM] | MIC (Escherichia coli [2]) [µg/mL] | MIC (Pseudomonas aeruginosa) [µg/mL] | MIC (Escherichia coli [3]) [µg/mL] | MIC (Escherichia coli [4]) [µg/mL] | MIC (Enterobacter cloacae [5]) [µg/mL] | MIC (Serratia marcescens [6]) [µg/mL] | MIC (Escherichia coli [7]) [µg/mL] | MIC (Enterobacter cloacae [8]) [µg/mL] | MIC (Escherichia coli [9]) [µg/mL] | MIC [10] [µg/mL] | IC50 [11] [nM] | MIC (Escherichia coli [12]) [µg/mL] | MIC (Staphylococcus aureus) [µg/mL] | MIC (Serratia marcescens [13]) [µg/mL] | MIC (Escherichia coli [14]) [µg/mL] | MIC (Escherichia coli [15]) [µg/mL] | MIC (Enterobacter cloacae [16]) [µg/mL] | MIC (Enterobacter cloacae [17]) [µg/mL] | MIC (Escherichia coli [18]) [µg/mL] | also measured
O=C([O-])C1=CS[C@@H]2/C(=C/c3cc4oc5c(n4n3)CCOC5)C(=O)N12.[Na+] | 150 | 32 | 64 | 0.12 | 16 | > 64 | 4 | 2 | 32 | > 64 | > 64 | 53 | 8 | 64 | 32 | 32 | 2 | > 64 | 32 | 32 | MIC (Escherichia coli [19]): 64 µg/mL; MIC (Escherichia coli [20]): > 64 µg/mL; IC50 [21]: 2900 nM
O=C([O-])C1=CS[C@@H]2/C(=C\c3cn4c5c(sc4n3)CCCC5)C(=O)N12.[Na+] | 1.9 | 16 | 2 | < 0.06 | 2 | 8 | 1 | 2 | 8 | 8 | > 64 | 0.62 | 2 | < 0.06 | 2 | 4 | 2 | 32 | 16 | 4 | MIC (Escherichia coli [19]): 2 µg/mL; MIC (Escherichia coli [20]): > 64 µg/mL; ED50 (Escherichia coli [22]): 23.3 mg/kg; IC50 [21]: 33 nM
C[C@]1(Cn2ccnn2)[C@H](C(=O)[O-])N2C(=O)C[C@H]2S1(=O)=O.[Na+] [TAZOBACTAM SODIUM] | 100 | 2 | > 64 | < 0.06 | 1 | 64 | 0.5 | 1 | 64 | 2 | > 64 | 84000 | 4 | 0.5 | 64 | 32 | 2 | > 64 | > 64 | 64 | MIC (Escherichia coli [19]): 2 µg/mL; MIC (Escherichia coli [20]): > 64 µg/mL; ED50 (Escherichia coli [22]): 20 mg/kg; Activity [21]: inactive
O=C([O-])C1=CS[C@@H]2/C(=C\c3cn4c(n3)nc3n4CCCC3)C(=O)N12.[Na+] | 2.4 | 16 | 32 | < 0.06 | 2 | 8 | 0.5 | 1 | 2 | 8 | > 64 | 1.4 | 2 | 0.25 | 1 | 2 | 2 | > 64 | 16 | 2 | MIC (Escherichia coli [19]): 64 µg/mL; MIC (Escherichia coli [20]): > 64 µg/mL; ED50 (Escherichia coli [22]): 32.5 mg/kg; IC50 [21]: 14 nM
CCN1CCN(C(=O)N[C@@H](C(=O)N[C@@H]2C(=O)N3[C@@H]2SC(C)(C)[C@@H]3C(=O)O)c2ccccc2)C(=O)C1=O [PIPERACILLIN] |  |  |  |  |  |  |  |  |  |  |  |  |  |  |  |  |  |  |  |  | ED50 (Escherichia coli [22]): > 128 mg/kg
O=C([O-])C1=CS[C@@H]2/C(=C\c3cc4oc5c(n4n3)CCOC5)C(=O)N12.[Na+] | 4.3 | 16 | 32 | < 0.06 | 8 | 32 | 2 | 4 | 32 | 32 | > 64 | 4 | 2 | 16 | 8 | 16 | 2 | 64 | 16 | 16 | MIC (Escherichia coli [19]): 8 µg/mL; MIC (Escherichia coli [20]): > 64 µg/mL; IC50 [21]: 140 nM
Cn1c2ccccc2n2cc(/C=C3/C(=O)N4C(C(=O)[O-])=CS[C@H]34)nc12.[Na+] | 24 | 32 | 64 | < 0.06 | 64 | > 64 | 2 | 2 | 64 | > 64 | > 64 | 16 | 4 | 64 | 16 | 32 | 4 | > 64 | 32 | 32 | MIC (Escherichia coli [19]): 16 µg/mL; MIC (Escherichia coli [20]): > 64 µg/mL; IC50 [21]: 50 nM

More lines, in order of falling IC50 [1], values ahead:

IC50 [1] [nM] | MIC (Escherichia coli [2]) [µg/mL] | MIC (Pseudomonas aeruginosa) [µg/mL] | MIC (Escherichia coli [3]) [µg/mL] | MIC (Escherichia coli [4]) [µg/mL] | MIC (Enterobacter cloacae [5]) [µg/mL] | MIC (Serratia marcescens [6]) [µg/mL] | MIC (Escherichia coli [7]) [µg/mL] | MIC (Enterobacter cloacae [8]) [µg/mL] | MIC (Escherichia coli [9]) [µg/mL] | MIC [10] [µg/mL] | IC50 [11] [nM] | MIC (Escherichia coli [12]) [µg/mL] | MIC (Staphylococcus aureus) [µg/mL] | MIC (Serratia marcescens [13]) [µg/mL] | MIC (Escherichia coli [14]) [µg/mL] | MIC (Escherichia coli [15]) [µg/mL] | MIC (Enterobacter cloacae [16]) [µg/mL] | MIC (Enterobacter cloacae [17]) [µg/mL] | MIC (Escherichia coli [18]) [µg/mL] | Compound | also measured
4 | 16 | 64 | < 0.06 | 8 | 32 | 2 | 2 | 32 | 16 | > 64 | 5.5 | 4 | 16 | 8 | 32 | 2 | 64 | 32 | 32 | O=C([O-])C1=CS[C@@H]2/C(=C\c3cc4oc5c(n4n3)CCCC5)C(=O)N12.[Na+] | MIC (Escherichia coli [19]): 4 µg/mL; MIC (Escherichia coli [20]): > 64 µg/mL; IC50 [21]: 160 nM
2.8 | 16 | 4 | < 0.06 | 4 | 8 | 1 | 4 | 8 | 4 | > 64 | 1.5 | 2 | 2 | 2 | 2 | 2 | 16 | 16 | 8 | O=C([O-])C1=CS[C@@H]2/C(=C\c3cn4c5c(sc4n3)COCC5)C(=O)N12.[Na+] | MIC (Escherichia coli [19]): 2 µg/mL; MIC (Escherichia coli [20]): > 64 µg/mL; ED50 (Escherichia coli [22]): 25.3 mg/kg; IC50 [21]: 100 nM
1.4 | 8 | 2 | < 0.06 | 2 | 4 | 1 | 2 | 4 | 4 | > 64 | 2.1 | 2 | 2 | 2 | 2 | 2 | 16 | 16 | 4 | O=C([O-])C1=CS[C@@H]2/C(=C\c3cn4c5c(sc4n3)CCC5)C(=O)N12.[Na+] | MIC (Escherichia coli [19]): 2 µg/mL; MIC (Escherichia coli [20]): > 64 µg/mL; ED50 (Escherichia coli [22]): 19 mg/kg
1.2 | 16 | > 64 | < 0.06 | 8 | 64 | 2 | 2 | 64 | 32 | > 64 | 4 | 4 | 16 | 8 | 64 | 2 | > 64 | 64 | 32 | CCOC(=O)N1CCc2c(oc3cc(/C=C4/C(=O)N5C(C(=O)[O-])=CS[C@H]45)nn23)C1.[Na+] | MIC (Escherichia coli [19]): 64 µg/mL; MIC (Escherichia coli [20]): > 64 µg/mL; IC50 [21]: 98 nM
